We go through 40 compounds from ChEMBL document CHEMBL1139692, “Optimization of pyrimidinyl- and triazinyl-amines as non-nucleoside inhibitors of HIV-1 reverse transcriptase” (Bioorg Med Chem Lett, 2006).

Bounds are passed on as bounds.

In data set [1] the test system is Human immunodeficiency virus 1. Put plainly: Antiviral activity against HIV1 3B in MT2 cells. The class given is functional, organism-based. Particulars: Human immunodeficiency virus 1, 3B. The procedure, abridged:
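HIV-1 IIIB infection of human MT-2 T-cells. Protection was read by MTT colorimetric assay. Curves used triplicate samples at each concentration.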

Data set [2] can be described thus: Cytotoxicity against MT2 cells. To be noted: human. Format: cell-based. The procedure, abridged:
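Growth of MT-2 cells was measured by MTT colorimetric read-out, run at the same time as the anti-HIV-1 IIIB protection assay.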

Data set [3] can be described thus: Ratio of CC50 for MT cells/EC50 for HIV1. The class given is functional.

As usually defined, the EC50 is the concentration giving half of the maximal effect. Read a low EC50 as greater potency. For orientation: CC50 means the concentration at which the toxic effect on the cells reaches its halfway point. A lower CC50 goes with harm at low concentration. `CC(C)=CCOc1cc(Nc2nccc(N)n2)ccc1Cl` yielded an EC50 in data set [1] of 0.075 µM. Moreover, in data set [2], it took 0.5 µM to reach half-maximal cytotoxicity (CC50). In turn, `COCc1ccnc(Nc2ccc(Cl)c(OCC=C(C)C)c2)n1` displayed a CC50 in data set [2] of more than 25 µM. As to `CC(C)=CCOc1cc(Nc2ncccn2)ccc1C#N`, a half-maximal effect in data set [1] (EC50) was put at 0.017 µM. Moreover, in data set [2], the midpoint of cytotoxicity, the CC50, lay at 0.036 µM.

In data set [1], `COc1cc(OC)nc(Nc2ccc(Cl)c(OCC=C(C)C)c2)n1` had an EC50 of 0.25 µM. The same compound gave a CC50 in data set [2] of 28 µM. The like results for `CC(C)=CCOc1cc(Nc2ncccn2)ccc1Cl` were, in that order, 0.2 µM and 2.5 µM.

Turning to `CC(C)=CCOc1cc(Nc2nccc(C)n2)ccc1Cl`, in data set [1], the EC50 was found to be 0.039 µM. For the same compound, the cytotoxic concentration (CC50) in data set [2] stood at 0.15 µM. The like results for `CCc1ccnc(Nc2ccc(Cl)c(OCC=C(C)C)c2)n1` were, in that order, 0.016 µM and 0.33 µM. The corresponding values for `COc1ccnc(Nc2ccc(Cl)c(Oc3ccc(C)cc3)c2)n1` are 10 µM and more than 100 µM.

`COc1cc(OC)nc(Nc2ccc(C#N)c(OCC=C(C)C)c2)n1`: a half-maximal effect in data set [1] (EC50) was put at 0.16 µM. For the same compound, the CC50 in data set [2] came out at 0.81 µM. The corresponding values for `Clc1ccc(Nc2ncccn2)cc1Oc1ccccc1` are 13 µM and 30 µM.

`C/C=C/COc1cc(Nc2nccc(OC)n2)ccc1Cl` returned a half-maximal effective concentration (EC50) in data set [1] of 0.089 µM. In addition, in data set [2], the CC50 was 17 µM. The corresponding values for `COc1ccnc(Nc2ccc(Cl)c(Sc3ccccc3)c2)n1` are 0.32 µM and 21 µM. For the compound `COc1ncnc(Nc2ccc(Cl)c(OCC=C(C)C)c2)n1`, in data set [1], a half-maximal response (EC50) required 0.031 µM. The CC50 in data set [2] was determined as 18 µM. In data set [2], `CC(C)=CCOc1cc(Nc2ncnc(Cl)n2)ccc1Cl` had a CC50 of 45 µM. With `CCOc1ccnc(Nc2ccc(Cl)c(OCC=C(C)C)c2)n1`, a half-maximal response in data set [1] (EC50) required 0.041 µM. Moreover, the midpoint of cytotoxicity in data set [2], the CC50, lay at 19 µM. Compound `C/C=C/COc1cc(Nc2ncccn2)ccc1Cl` gave an EC50 in data set [1] of 2.3 µM. The compound also yielded a CC50 in data set [2] of 31 µM. The like results for `CC(C)=CCOc1cc(Nc2nc(C)nc(Cl)n2)ccc1Cl` were, in that order, 12 µM and 40 µM. Take `COc1nc(C)nc(Nc2ccc(Cl)c(OCC=C(C)C)c2)n1`: the response in data set [1] was half-maximal at 0.1 µM (EC50). The compound further showed a cytotoxic concentration (CC50) in data set [2] of 12 µM. `COc1nc(Nc2ccc(C#N)c(OCC=C(C)C)c2)nc(OC)n1`: in data set [1], the concentration giving a half-maximal response (EC50) was 0.022 µM. For the same compound, in data set [2], the 50% cytotoxic concentration (CC50) is more than 100 µM. Also, the “Ratio CC50/EC50” value in data set [3] is more than 1000.

In data set [1], `CSc1ncnc(Nc2ccc(C#N)c(OCC=C(C)C)c2)n1` had an EC50 of 0.005 µM. Further, it took 8.4 µM to reach half-maximal cytotoxicity in data set [2] (CC50). Moreover, in data set [3], the “Ratio CC50/EC50” value is more than 1000. Turning to `COc1ccnc(Nc2ccc(Cl)c(Oc3ccccc3)c2)n1`, the EC50 in data set [1] turned out to be 2.5 µM. For the same compound, the CC50 in data set [2] turned out to be 38 µM. Take `COc1ccnc(Nc2ccc(Cl)c(Oc3ccccc3C)c2)n1`: in data set [2], the cytotoxic concentration (CC50) came out at 13 µM. `CNc1ccnc(Nc2ccc(Cl)c(OCC=C(C)C)c2)n1`: the EC50 in data set [1] amounted to 0.006 µM. In addition, in data set [2], the CC50 came out at 0.69 µM.

As to `COc1ccnc(Nc2ccc(Cl)c(Oc3cccc(C)c3)c2)n1`, the EC50 in data set [1] stood at 0.54 µM. In data set [2], this compound gave a CC50 of 18 µM.

Compound `CC(C)=CCOc1cc(Nc2nccc(CO)n2)ccc1Cl` displayed a CC50 in data set [2] of 0.22 µM. For the compound `COc1ccnc(Nc2ccc(Cl)c(OCC=C(C)C)c2)n1`, the EC50 in data set [1] is 0.01 µM. The midpoint of cytotoxicity in data set [2], the CC50, lay at 9 µM. The corresponding values for `COc1nc(Nc2ccc(Cl)c(OCC=C(C)C)c2)nc(OC)n1` are 0.29 µM and 20 µM. `COc1nc(N)nc(Nc2ccc(C#N)c(OCC=C(C)C)c2)n1` showed an EC50 in data set [1] of 0.009 µM. This compound also yielded a cytotoxic concentration (CC50) in data set [2] of 0.11 µM. `CC(C)=CCOc1cc(Nc2ncnc(N)n2)ccc1C#N`: the midpoint of the response in data set [1], the EC50, lay at 0.015 µM. Besides, the CC50 in data set [2] was 0.2 µM. With `CNc1ncnc(Nc2ccc(Cl)c(OCC=C(C)C)c2)n1`, it took 0.031 µM to reach a half-maximal effect in data set [1] (EC50). Further, the CC50 in data set [2] came out at 3.1 µM. The corresponding values for `CSc1ccnc(Nc2ccc(Cl)c(OCC=C(C)C)c2)n1` are 0.018 µM and 2.8 µM. The like results for `COc1cc(N)nc(Nc2ccc(Cl)c(OCC=C(C)C)c2)n1` were, in that order, 3 µM and 19 µM. In data set [1], `COc1ccnc(Nc2ccc(C#N)c(OCC=C(C)C)c2)n1` showed an EC50 of 0.002 µM.

The compound `CC(C)=CCOc1cc(Nc2ncnc(N)n2)ccc1Cl` showed a concentration giving a half-maximal response (EC50) in data set [1] of 0.39 µM. The compound further yielded a 50% cytotoxic concentration (CC50) in data set [2] of 48 µM.

In turn, `CNc1ccnc(Nc2ccc(C#N)c(OCC=C(C)C)c2)n1` gave an EC50 in data set [1] of 0.005 µM. The same compound had a CC50 in data set [2] of 0.022 µM. In data set [2], `COc1nc(Cl)nc(Nc2ccc(Cl)c(OCC=C(C)C)c2)n1` registered a CC50 of 26 µM. The compound `CC(C)=CCOc1cc(Nc2ncnc(Cl)n2)ccc1C#N` yielded an EC50 in data set [1] of 0.31 µM. The cytotoxic concentration (CC50) in data set [2] is more than 100 µM. Turning to `O=C1Nc2ccc(Cl)cc2[C@@](C#CC2CC2)(C(F)(F)F)O1` [EFAVIRENZ], in data set [2], the CC50 was more than 0.1 µM. Still for that read-out and setting: with `Cc1cc(C#N)cc(C)c1Oc1nc(Nc2ccc(C#N)cc2)nc(N)c1Br` [ETRAVIRINE] the figure was more than 1 µM; with `Cc1ccnc2c1NC(=O)c1cccnc1N2C1CC1` [NEVIRAPINE], more than 10 µM.
